The subject of data set [1] is HCT-15. Kind of data set: Cytotoxicity against human HCT15 cells assessed as growth inhibition by SRB assay. It counts as functional, cell-based. The procedure, abridged:
(§1)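 Human cancer lines supplied by NCI. Cytotoxicity was measured by sulforhodamine B (SRB) assay at KRICT, with doxorubicin as positive control. IC50 reported.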
(In general: In SRB staining, fixed cells bind dye roughly in proportion to their protein.)

The test system of data set [2] is BV-2. Nature of the data set: Antiinflammatory activity in mouse BV2 cells assessed as inhibition of LPS-induced nitrite production incubated for 30 mins prior to LPS challenge measured after 24 hrs by Griess assay. It counts as functional, cell-based. The procedure, abridged: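 BV-2 murine microglia seeded at 3 × 10^4 cells/well, grown 24 h, then pretreated with compound for 30 min before 100 ng/mL LPS stimulation for a further 24 h. Nitrite in the medium was read by Griess reaction (1% sulfanilamide, 0.1% N-1-naphthylethylenediamine dihydrochloride in 5% phosphoric acid), with absorbance at 540 nm after 10 min against a sodium nitrite standard. L-NMMA was the positive control. IC50 reported.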
(The Griess reaction detects nitrite, a stable product of nitric oxide.)

The test system of data set [3] is A549. Kind of data set: Cytotoxicity against human A549 cells assessed as growth inhibition by SRB assay. It counts as functional, cell-based. The procedure, abridged: as §1
The subject of data set [4] is BV-2. Nature of the data set: Cytotoxicity against mouse BV2 cells assessed as cell viability by MTT assay. Format: cell-based. The procedure, abridged: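 Viability of BV-2 microglia was measured by MTT assay in parallel with the LPS-stimulated NO experiment: 3 × 10^4 cells/well, 30 min compound pretreatment, then 100 ng/mL LPS for 24 h.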
On the technique in general: Tetrazolium dyes change colour on reduction, which living cells bring about.

Data set [5] relates to SK-MEL-2. Kind of data set: Cytotoxicity against human SK-MEL-2 cells assessed as growth inhibition by SRB assay. Format: functional, cell-based. The procedure, abridged:
as §1

Data set [6] concerns SK-OV-3. Kind of data set: Cytotoxicity against human SKOV3 cells assessed as growth inhibition by SRB assay. It counts as functional, cell-based. In outline: as §1

We go through 16 molecules from ChEMBL document CHEMBL2375346, “Lanostane triterpenoids from the mushroom Naematoloma fasciculare” (J Nat Prod, 2013).

Activity calls are given as the source filed them. The calls are words filed in the database; no cut-off is given here. Where only a bound is given, the exact number is not on record here.

Usually IC50 stands for the midpoint of a concentration-inhibition curve. As for `CC(C)(O)[C@H](O)CC[C@@H](CO)[C@H]1CC[C@@]2(C)C3=C(C[C@H](O)[C@]12C)[C@@]1(C)C[C@@H](O)[C@H](O)C(C)(C)[C@@H]1CC3=O`, the IC50 stood at 8.5 µM in data set [1]; 49.9 µM in data set [2]; 3.99 µM in data set [3]; 4.77 µM in data set [5]; 7.36 µM in data set [6]. In data set [4], the Activity entry is reported as “Non-toxic”.

For the molecule `C[C@H](CC[C@@H](O)C(C)(C)O)[C@H]1CC[C@@]2(C)C3=C(C[C@H](O)[C@]12C)[C@@]1(C)C[C@@H](O)[C@H](O)C(C)(C)[C@@H]1CC3`, the IC50 in data set [1] was found to be 8.22 µM; in data set [3], 7.85 µM; in data set [5] it was 5.17 µM; in data set [6], 8.53 µM. Moreover, in data set [2], the outcome was inactive. Further, in data set [4], the Activity result is recorded as “Toxic”.

With `COC(=O)CNC(=O)CC(C)(O)CC(=O)O[C@@H]1C[C@]2(C)C3=C(CC[C@H]2C(C)(C)[C@H]1O)[C@]1(C)CC[C@H]([C@H](C)CC[C@@H](O)C(C)(C)O)[C@@]1(C)[C@@H](O)C3` (some centres not stated), the IC50 in data set [1] was above 30 µM; in data set [3], above 30 µM; in data set [5], 9.16 µM; in data set [6] it was above 30 µM. The outcome in data set [2] was inactive. In data set [4], the Activity result is “Toxic”.

Turning to `COC(=O)CNC(=O)CC(C)(O)CC(=O)O[C@@H]1C[C@]2(C)C3=C(CC[C@H]2C(C)(C)[C@H]1O)[C@]1(C)CC[C@H]([C@H](CO)CC[C@@H](O)C(C)(C)O)[C@@]1(C)[C@@H](O)C3` (some centres not stated), the IC50 in data set [1] is above 30 µM; in data set [3] it was above 30 µM; in data set [5], 5.73 µM; in data set [6], above 30 µM. Moreover, in data set [2], the result was inactive. In data set [4], the Activity result is “Toxic”.

Regarding `C[C@H](CC[C@@H](O)C(C)(C)O)[C@H]1CC[C@@]2(C)C3=C(C[C@H](O)[C@]12C)[C@@]1(C)C[C@@H](O)[C@H](OC(=O)C[C@@](C)(O)CC(=O)O)C(C)(C)[C@@H]1CC3`, the IC50 in data set [1], in data set [3], in data set [5] and in data set [6] was above 30 µM each time. The result in data set [2] was inactive.

Turning to `COC(=O)CNC(=O)CC(C)(O)CC(=O)O[C@H]1[C@H](O)C[C@]2(C)C3=C(CC[C@H]2C1(C)C)[C@]1(C)CC[C@H]([C@H](C)CC[C@@H](O)C(C)(C)O)[C@@]1(C)[C@@H](O)C3` (some centres not stated), the IC50 in data set [1] is above 30 µM; in data set [3], above 30 µM; in data set [5] it was 8.6 µM; in data set [6], above 30 µM. In addition, the result in data set [2] was inactive. For the same molecule, the Activity result in data set [4] was “Toxic”.

`CC(C)(O)[C@H](O)CC[C@@H](CO)[C@H]1CC[C@@]2(C)C3=C(CC(=O)[C@]12C)[C@@]1(C)C[C@@H](O)[C@H](O)C(C)(C)[C@@H]1CC3`: the IC50 was above 30 µM in data set [1], above 30 µM in data set [3], above 30 µM in data set [5] and 7.98 µM in data set [6]. In data set [2], the result was inactive. The Activity entry in data set [4] is on record as “Toxic”.

For `CC(C)(O)[C@H](O)CC[C@@H](CO)[C@H]1CC[C@@]2(C)C3=C(C[C@H](O)[C@]12C)[C@@]1(C)C[C@@H](O)[C@H](O)C(C)(C)[C@@H]1CC3`, the IC50 in data set [1] amounted to 3.06 µM; in data set [3], 2.37 µM; in data set [5], 2.29 µM; in data set [6] it was 2.82 µM. In addition, the outcome in data set [2] was inactive. In addition, the Activity entry in data set [4] is listed as “Toxic”.

As to `C[C@H](CC[C@@H](O)C(C)(C)O)[C@H]1CC[C@@]2(C)C3=C(CC(=O)[C@]12C)[C@@]1(C)C[C@@H](O)[C@H](O)C(C)(C)[C@@H]1CC3`, the IC50 is above 30 µM in data set [1], above 30 µM in data set [3], above 30 µM in data set [5] and 9.86 µM in data set [6]. In addition, the result in data set [2] was inactive. In addition, the Activity result in data set [4] is given as “Non-toxic”.

Take `CC(C)(O)[C@H](O)CC[C@@H](CO)[C@H]1CC[C@@]2(C)C3=CC[C@H]4C(C)(C)[C@@H](O)[C@H](O)C[C@]4(C)C3=C[C@H](O)[C@]12C`: the IC50 in data set [1] is 7.71 µM; in data set [3], 4.47 µM; in data set [5] it was 4.54 µM; in data set [6], 3.29 µM. For the same molecule, in data set [2], the result was inactive. The Activity result in data set [4] is “Toxic”.

With `CC(C)(O)[C@H](O)CC[C@@H](CO)[C@H]1CC[C@]2(C)[C@]1(C)[C@@H](O)C=C1[C@]23O[C@H]3C[C@H]2C(C)(C)[C@@H](O)[C@H](O)C[C@]12C`, the IC50 in data set [1] turned out to be 8.53 µM; in data set [3] it was 6.59 µM; in data set [5], 8.26 µM; in data set [6], 7.08 µM. Moreover, the result in data set [2] was inactive. The Activity result in data set [4] is recorded as “Non-toxic”.

As for `COc1cccc2c1C(=O)c1c(O)c3c(c(O)c1C2=O)C[C@@](O)(C(=O)CO)C[C@@H]3O[C@H]1C[C@H](N)[C@H](O)[C@H](C)O1` [DOXORUBICIN], the IC50 in data set [1] was found to be 0.13 µM; in data set [3], 0.02 µM; in data set [5], 0.01 µM; in data set [6], 0.01 µM.

On to `C[C@H](CC[C@@H](O)C(C)(C)O)[C@H]1CC[C@@]2(C)C3=C(C[C@H](O)[C@]12C)[C@@]1(C)C[C@@H](OC(=O)CC(C)(O)CC(=O)O)[C@H](O)C(C)(C)[C@@H]1CC3` (some centres not stated), for which the IC50 is 28.5 µM in data set [1]; 93.1 µM in data set [2]; 27.2 µM in data set [3]; 16.6 µM in data set [5]; 22.2 µM in data set [6]. Also, the Activity entry in data set [4] is given as “Non-toxic”.

For the molecule `COC(=O)CNC(=O)CC(C)(O)CC(=O)O[C@H]1[C@H](O)C[C@]2(C)C3=C(CC[C@H]2C1(C)C)[C@]1(C)CC[C@H]([C@H](CO)CC[C@@H](O)C(C)(C)O)[C@@]1(C)[C@@H](O)C3` (some centres not stated), the IC50 in data set [1] was above 30 µM; in data set [3], above 30 µM; in data set [5], 9.06 µM; in data set [6], above 30 µM. In addition, the result in data set [2] was inactive.

As for `CC(C)(O)[C@H](O)CC[C@@H](CO)[C@H]1CC[C@@]2(C)C3=C(C[C@H](O)[C@]12C)[C@@]1(C)C[C@@H](O)[C@H](OC(=O)C[C@@](C)(O)CC(=O)O)C(C)(C)[C@@H]1CC3`, the IC50 in data set [1], in data set [3], in data set [5] and in data set [6] was above 30 µM throughout. The result in data set [2] was inactive. Further, the Activity entry in data set [4] was “Non-toxic”.

Regarding `CC(C)(O)[C@H](O)CC[C@@H](CO)[C@H]1CC[C@@]2(C)C3=C(C[C@H](O)[C@]12C)[C@@]1(C)C[C@@H](OC(=O)C[C@@](C)(O)CC(=O)O)[C@H](O)C(C)(C)[C@@H]1CC3`, the IC50 came to 28 µM in data set [1], 25.5 µM in data set [3], 25.2 µM in data set [5] and 16.2 µM in data set [6]. In addition, the result in data set [2] was inactive. Further, the Activity entry in data set [4] is given as “Non-toxic”.
